Measured values reported in ChEMBL document CHEMBL1671864, “First assessment in humans of the safety, tolerability, pharmacokinetics, and ex vivo pharmacodynamic antimalarial activity of the new artemisinin derivative artemisone” (Antimicrob Agents Chemother, 2008).

Tests used:
[1] = Tmax in healthy human plasma at 30 mg, po administered as single ascending doses as solution during 10 hrs overnight fasting state; format: ADME, organism-based
Method in brief: (§1)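 Healthy Caucasian male volunteers, randomized within each dose group against placebo, given a single oral solution with 240 ml water after a 10-h overnight fast. Plasma sampled predose and at 0.25–14 h, quantified by LC/MS-MS (MRM, deuterated internal standard). Tmax read directly from individual noncompartmental concentration–time data.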

[2] = AUC in healthy human plasma at 80 mg, po administered as four 20 mg immediate release tablets daily for 3 days during 10 hrs overnight fasting state measured after 3 day; format: ADME, organism-based; set-up: time < 10 hr, dose 80 mg, route oral
Method in brief: (§2)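 Healthy Caucasian males took 40 mg (2×20-mg IR tablets) or 80 mg (4 tablets) orally daily for 3 days after a 10-h fast. Plasma parent drug was measured by LC/MS-MS from predose to 14 h after the first and third doses. Noncompartmental analysis: AUC by log-linear trapezoid extrapolated via kel, CL/F = dose/AUC, V/F = CL/F÷kel, geometric means.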

Homo sapiens [3] = experiment: Toxicity in healthy human assessed as occurrence of clinically relevant changes in vital signs at 40 mg, po administered daily for 3 days as two 20-mg immediate-release tablets during 10 hrs overnight fasting state; format: organism-based; details: in vivo
Method in brief: (§3)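 Healthy Caucasian men received single ascending doses (10–40 mg solution, 80 mg tablets) or 3-day daily tablet courses, all fasting, with randomized placebo controls. Supine blood pressure, heart rate and resting 12-lead ECG were recorded before and after dosing.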

[4] = Mean residence time in healthy human at 40 mg, po administered as two 20 mg immediate release tablets daily for 3 days during 10 hrs overnight fasting state measured after 3 day; format: ADME, organism-based; details: in vivo
Method in brief: (§4)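 Healthy Caucasian males took tablets once daily for 3 days with 240 ml water after a 10-h fast. Heparinised blood was drawn predose and at 0.25–14 h after the first and last doses. Plasma parent drug and metabolites M1–M3 were measured by LC/MS-MS (MRM, deuterated internal standard). Noncompartmental analysis gave Cmax observed, t1/2 = 0.693/kel and MRT = AUMC/AUC. Values are geometric means.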

Homo sapiens [5] = experiment: Toxicity in healthy human assessed as decrease in glutamate dehydrogenase level at 80 mg, po administered daily for 3 days as four 20-mg immediate-release tablets during 10 hrs overnight fasting state measured after 2 days last post treatment; format: organism-based; details: in vivo, 48 h
[6] = AUC in healthy human plasma at 40 mg, po administered as two 20 mg immediate release tablets daily for 3 days during 10 hrs overnight fasting state measured after 1 day; format: ADME, organism-based; set-up: time < 10 hr, dose 40 mg, route oral; method in brief: as §2
[7] = Apparent oral clearance in healthy human at 40 mg, po administered as two 20 mg immediate release tablets daily for 3 days during 10 hrs overnight fasting state measured after 1 day; format: ADME, organism-based; details: in vivo; method in brief: as §2
[8] = AUC in healthy human plasma at 80 mg, po administered as four 20 mg immediate release tablets daily for 3 days during 10 hrs overnight fasting state measured after 1 day; format: ADME, organism-based; set-up: dose 80 mg, time < 10 hr, route oral; method in brief: as §2
[9] = Cmax in healthy human plasma at 40 mg, po administered as two 20 mg immediate release tablets daily for 3 days during 10 hrs overnight fasting state measured after 3 day; format: ADME, organism-based; set-up: dose 40 mg, route oral; method in brief: as §4
[10] = Half life in healthy human plasma at 80 mg, po administered as four 20 mg immediate release tablets daily for 3 days during 10 hrs overnight fasting state measured after 3 day; format: ADME, organism-based; method in brief: as §4
[11] = Mean residence time in healthy human at 80 mg, po administered as four 20 mg immediate release tablets daily for 3 days during 10 hrs overnight fasting state measured after 1 day; format: ADME, organism-based; details: in vivo; method in brief: as §4
[12] = Cmax in healthy human plasma at 80 mg, po administered as single immediate release tablets during 10 hrs overnight fasting state; format: ADME, organism-based; set-up: dose 80 mg, route oral
Method in brief: (§5)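 Healthy Caucasian male volunteers, single oral dose with 240 ml water after a 10-h overnight fast. Heparinised venous blood was drawn predose and at 0.25–14 h. Plasma was stored frozen. Parent drug and metabolites M1–M3 were measured by LC/MS-MS (MRM, deuterated internal standard). Noncompartmental analysis gave Cmax observed, t1/2 = 0.693/kel (terminal regression) and MRT = AUMC/AUC. Values are geometric means.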

[13] = Cmax in healthy human plasma at 10 mg, po administered as single ascending doses as solution during 10 hrs overnight fasting state; format: ADME, organism-based; set-up: dose 10 mg, route oral; method in brief: as §5
[14] = Apparent oral clearance in healthy human at 30 mg, po administered as single ascending doses as solution during 10 hrs overnight fasting state; format: ADME, organism-based; details: in vivo
Method in brief: (§6)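 Single ascending oral doses in healthy Caucasian men, given fasted (10-h overnight) with 240 ml water: 10, 20, 30 or 40 mg as oral solution, or 80 mg as IR tablets. Parent plasma levels by LC/MS-MS over 0.25–14 h. Noncompartmental analysis: kel by terminal-phase least-squares regression, AUC extrapolated to infinity, CL/F = dose/AUC, V/F = CL/F÷kel.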

Homo sapiens [15] = experiment: Toxicity in healthy human assessed as occurrence of changes in electrocardiogram parameters at 40 mg, po administered daily for 3 days as two 20-mg immediate-release tablets during 10 hrs overnight fasting state; format: organism-based; details: in vivo; method in brief: as §3
Homo sapiens [16] = experiment: Toxicity in healthy human assessed as increase in glutamate dehydrogenase level at 80 mg, po administered daily for 3 days as four 20-mg immediate-release tablets during 10 hrs overnight fasting state measured after 24 hrs last post treatment; format: organism-based; details: in vivo
[17] = AUC in healthy human plasma at 20 mg, po administered as single ascending doses as solution during 10 hrs overnight fasting state; format: ADME, organism-based; set-up: time < 10 hr, dose 20 mg, route oral; method in brief: as §6
Homo sapiens [18] = experiment: Toxicity in healthy human assessed as decrease in alanine aminotransferase level at 80 mg, po administered daily for 3 days as four 20-mg immediate-release tablets during 10 hrs overnight fasting state measured after 2 days last post treatment; format: organism-based; details: in vivo, 48 h
[19] = Cmax in healthy human plasma at 40 mg, po administered as single ascending doses as solution during 10 hrs overnight fasting state; format: ADME, organism-based; set-up: dose 40 mg, route oral; method in brief: as §5
[20] = AUC in healthy human plasma at 80 mg, po administered as single immediate release tablets during 10 hrs overnight fasting state; format: ADME, organism-based; set-up: dose 80 mg, time < 10 hr, route oral; method in brief: as §6
[21] = Half life in healthy human plasma at 80 mg, po administered as single immediate release tablets during 10 hrs overnight fasting state; format: ADME, organism-based; method in brief: as §5
[22] = Apparent oral clearance in healthy human at 80 mg, po administered as four 20 mg immediate release tablets daily for 3 days during 10 hrs overnight fasting state measured after 3 day; format: ADME, organism-based; details: in vivo; method in brief: as §2
Homo sapiens [23] = experiment: Toxicity in healthy human assessed as increase in alanine aminotransferase level at 80 mg, po administered daily for 3 days as four 20-mg immediate-release tablets during 10 hrs overnight fasting state measured after 24 hrs last post treatment; format: organism-based; details: in vivo
[24] = Apparent oral clearance in healthy human at 10 mg, po administered as single ascending doses as solution during 10 hrs overnight fasting state; format: ADME, organism-based; details: in vivo; method in brief: as §6
[25] = Mean residence time in healthy human at 80 mg, po administered as four 20 mg immediate release tablets daily for 3 days during 10 hrs overnight fasting state measured after 3 day; format: ADME, organism-based; details: in vivo; method in brief: as §4
[26] = Apparent volume of distribution with respect to the bioavailability in healthy human at 30 mg, po administered as single ascending doses as solution during 10 hrs overnight fasting state; format: ADME, organism-based; details: in vivo, read-out: Vc/F; method in brief: as §6
[27] = Half life in healthy human plasma at 80 mg, po administered as four 20 mg immediate release tablets daily for 3 days during 10 hrs overnight fasting state measured after 1 day; format: ADME, organism-based; method in brief: as §4
[28] = Tmax in healthy human plasma at 20 mg, po administered as single ascending doses as solution during 10 hrs overnight fasting state; format: ADME, organism-based; method in brief: as §1
[29] = Apparent oral clearance in healthy human at 80 mg, po administered as single immediate release tablets during 10 hrs overnight fasting state; format: ADME, organism-based; details: in vivo; method in brief: as §6

C[C@H]1[C@H](N2CCS(=O)(=O)CC2)O[C@@H]2O[C@@]3(C)CC[C@H]4[C@H](C)CC[C@@H]1[C@@]24OO3 [ARTEMIFONE]
Tmax [1]: 0.5 h
AUC at 10 h [2]: 337 ng·h/mL
Activity (Homo sapiens [3]): Non-toxic
MRT [4]: 3.74 h
Activity (Homo sapiens [5]): Non-toxic
AUC at 10 h [6]: 184 ng·h/mL
CL/F [7]: 3630 mL/min
AUC at 10 h [8]: 343 ng·h/mL
Cmax [9]: 95 ng/mL
half-life [10]: 3.07 h
MRT [11]: 3.3 h
Cmax [12]: 140 ng/mL
Cmax [13]: 40 ng/mL
CL/F [14]: 6960 mL/min
Activity (Homo sapiens [15]): Non-toxic
Activity (Homo sapiens [16]): Non-toxic
AUC at 10 h [17]: 65.7 ng·h/mL
Activity (Homo sapiens [18]): Non-toxic
Cmax [19]: 83 ng/mL
AUC at 10 h [20]: 282 ng·h/mL
half-life [21]: 2.79 h
CL/F [22]: 3950 mL/min
Activity (Homo sapiens [23]): Non-toxic
CL/F [24]: 5640 mL/min
MRT [25]: 3.53 h
Vd/F [26]: 26.6 L/kg
half-life [27]: 2.97 h
Tmax [28]: 0.5 h
CL/F [29]: 4740 mL/min
